Vif imaging = inhibitors of HIV Vif; HEK293T cells, Vif self-association by quenched fluorescence, imaging, 24 h; inhibition, % at 7.49 µM; 0.35% of 340,000 active; in the data active = inhibition above about 50%, passing the limit was not always enough; inconclusive = no clear call, values can overlap the other calls; inactive = below about 31%
Ecoli rRNA inh = inhibitors of bacterial rRNA selective over humanized ribosomes; E. coli WT GFP vs humanized-ribosome RFP mutants, fluorescence, 24 h; hits give low values; DMSO median 0, no signal -100; GFP signal change (wild-type ribosome), % (test concentration not listed); 1.6% of 350,000 active; AID 720706;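 active = significant combined selectivity score with lowered wild-type GFP, culture density cut under 30%, mutant RFP and density less affected; inactive = any of these conditions unmet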
miR122 inh = blocks miR-122 activity in Huh7 sensor cells; Huh7 miR-122 Renilla luciferase sensor, 48 h; neutral wells = 0, positive control = 100; activation (reporter increase), % at 12.5 µM; 0.3% of 340,000 active; AID 602342;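 active = mean replicate activation score at least 90 and every replicate individually at or above 90; inconclusive = only one of the two criteria met; inactive = neither criterion met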;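 also: higher luciferase means less miR-122 activity so hits act as miR-122 inhibitors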
S100A4 MyoIIA = S100A4-myosin IIA interaction inhibition; P26447; S100A4/TAMRA-MyoIIA peptide fluorescence polarization; inhibition, % at 10.7 µM; 0.14% of 360,000 active;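 active = mean inhibition of at least 70% across replicates, with every replicate also reaching that level; inconclusive = mean inhibition reaches 70% but some replicates fall short; inactive = mean inhibition below 70%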
Target sequence (P26447 whole entry, looked up): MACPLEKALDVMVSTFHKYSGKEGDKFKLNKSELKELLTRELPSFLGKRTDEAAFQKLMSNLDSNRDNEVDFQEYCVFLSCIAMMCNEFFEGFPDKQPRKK
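Test system: S100A4 monomer protein; Medium: HEPES pH 7.2 with CaCl2, KCl, NaCl, DTT, Triton; Probe or stimulus: TAMRA-labelled myosin IIA heavy-chain peptide probe, 5 nM; Doses: one dose per compound; Times: polarization read 5 min after assay mix addition, stable 5–60 min; Benchmarks: neutral control DMSO, positive control TFP.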
FN deposit inh = fibronectin deposition inhibition; inhibition, % at 12.6 µM; 0.086% of 350,000 active; AH1F fibroblasts, Alexa488-fibronectin deposition fluorescence, overnight;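 active = mean inhibition across replicates of 30% or more, regardless of how many single replicates reach that level; inconclusive = mean under 30% yet at least half of replicates reach 30%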;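 also: positive control wells lacked labelled fibronectin entirely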
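Schedule: 1 h cell adhesion before compound, then overnight fibronectin incubation; test system: AH1F fibroblast monolayer depositing Alexa488-labelled fibronectin into matrix; quantity: 10000 AH1F cells per well; probe or stimulus: fluorescent fibronectin at 24 nM final; signal: fluorescence, ex 485 nm, em 525 nm; evaluation: percent inhibition as loss of matrix-bound fibronectin fluorescence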
HIV Env fusion = inhibitors of HIV Env-mediated cell fusion; 1.1% of 360,000 active; HeLa-JRFL Env/CEM21 cell fusion, luciferase; AID 651610; inhibition, % at 12.3 µM;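 active = mean replicate inhibition score of at least 50 and every replicate individually at or above 50; inconclusive = only one of the two criteria met; inactive = mean below 50 and not all replicates reaching 50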;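 also: 0% = plate neutral controls and 100% = maraviroc near 300 nM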
AID977621 = growth inhibition of wild-type GFP E. coli, dose response, H69 mutant RFP, cherry-pick. E. coli wild-type GFP strain growth, fluorescence, 24 h. 1,900 tested, under 10 active. activity change, negative = inhibition at 50 µM. shares compounds with Ecoli rRNA inh;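 active = Wild-type ribosome reporter drop at least double the humanized mutant ribosome reporter drop, growth loss under a set limit; inconclusive = no clear call, values can overlap the other calls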;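 also: wild-type GFP and H69 mutant RFP strains grown together 50/50 in each well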
AID977628 = growth of wild-type and h24-humanized E. coli strains – h24 mutant RFP vs wild-type GFP, cherry-pick, dose response | shares compounds with Ecoli rRNA inh | AID 977628 | E. coli WT GFP strain growth, fluorescence, 24 h | 1,900 tested, under 10 active | activity change, negative = inhibition at 50 µM;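 active = compound lowering the normal-ribosome reporter at least twice as much as the humanized-ribosome reporter, growth loss under a set limit; inconclusive = no clear call, values can overlap the other calls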;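 also: wild-type GFP and h24 humanized RFP strains co-cultured 1 to 1 per well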
Numbers without * were called inactive; ? = inconclusive; · = not tested or not shown; ! = a repeat was not active; [ ] = dose if it differs, or a comment. Compounds with a hit are over-represented: about 2.6% of the library has one in this group of screens.

SMILES | Vif imaging | Ecoli rRNA inh | miR122 inh | S100A4 MyoIIA | FN deposit inh | HIV Env fusion | AID977621 | AID977628
Oc1nc(Nc2cccc(Cl)c2)sc1/C=C1\C=Nc2ccccc21 | -4 | -14 | 22 | 2 | 2 | 8 | · | ·
O=C(CS(=O)(=O)c1ccccc1)Nc1ncc([N+](=O)[O-])s1 | 16 | -6 | -6 | -8 | -3 | 4 | · | ·
C[C@@H]1CCCCO[C@@H](CN(C)C(=O)CCCN(C)C)[C@H](C)CN([C@@H](C)CO)C(=O)c2cc(NC(=O)Nc3cccc4ccccc34)ccc2O1 | · | 0 | 4[16.7 µM] | 8 | · | -12[16.7 µM] | · | ?
CC(CCc1ccccc1)NC(=O)CN(C)Cc1ccc(F)cc1 (stereo not given) | -3 | -4 | -6 | -3 | 6 | -6 | · | ·
S=C(NCCCN1CCOCC1)N1CCN(c2ccccc2)CC1 | -3 | 5 | · | 3 | -17 | 2 | · | ·
COc1ccc2c3c(n(C)c2c1)[C@@H](CO)N(C(=O)CC1CC1)CC31CCN(C(=O)NC(C)C)CC1 | · | -3 | · | 12 | · | · | · | ·
O=C(CSc1nc2ccccc2[nH]1)Nc1ccccc1F | 7 | -26* | -2 | -2 | · | · | · | ?
O=C(CCC1CCCN(C(=O)c2ccsc2)C1)N1CCN(c2ccccn2)CC1 (stereo not given) | 8 | -18* | -9 | -3 | 3 | 11 | -3.6 | -3.5
CC(=O)Nc1nc2ccc(S(=O)(=O)N3CCCC3)cc2s1 | -6 | 3 | -4 | -16 | 1 | -17 | · | ·
O=C(C[C@H]1CC[C@H](NC(=O)CC2CC2)[C@@H](CO)O1)NCc1ccccc1 | · | 4 | · | -1 | · | · | · | ·
C[C@H]1COCc2cn(nn2)CC[C@@H](Cc2ccccc2)C(=O)N1 | · | 2 | · | · | -2 | · | · | ·
Fc1ccc(-c2nc3c(Cl)cc(C(F)(F)F)cn3c2Cc2ccsc2)cc1 | · | -17* | · | -4 | -2 | -7 | -12 | -6.7
COCCn1c(C(=O)N(C)C)cc2c1C[C@H]1CN(C(=O)c3ccccc3)[C@@](Cc3ccc(F)cc3)(C(=O)OC)[C@@H]21 | · | 9 | · | -2 | -3 | -3 | · | ·
COc1ccc2c3c(n(C)c2c1)[C@@H](CO)N(C(=O)c1ccc(F)cc1)CC31CN(C)C1 | · | 1 | · | · | · | · | · | ·
COC(=O)CCC(=O)Nc1sc(Cc2ccccc2)c(C)c1C(N)=O | 4 | -1 | · | 3 | · | -5 | · | ·
CC(c1ccc(F)cc1)n1c(-c2ccc3ccccc3n2)n[nH]c1=S (stereo not given) | 10 | -32* | 6 | 0 | · | · | -4.7 | ·
CS(=O)(=O)c1ccc(C(=O)Nc2nc(-c3ccco3)c(-c3ccco3)s2)cc1 | -4 | -19* | -7 | -3 | 2 | · | -11 | ?
N#Cc1ccc(-c2ccc3c(c2)[C@H]2[C@H](CCN2C(=O)C2CCC2)[C@H](CO)N3)cc1 | · | -16 | · | -3 | 11 | 1[16.7 µM] | · | ·
O=C(C[C@H]1CC[C@@H]2[C@H](COC[C@@H](O)CN2S(=O)(=O)c2ccc(F)cc2)O1)NCC1CC1 | · | 4 | -10[16.7 µM] | 7 | 4 | · | · | ·
O=C(C1CC1)N1[C@@H](CO)[C@@H](c2ccccc2)C12CN(Cc1cncnc1)C2 | · | 4 | · | -8 | · | · | · | ·
C[C@@H]1CN([C@@H](C)CO)C(=O)c2cccc(NC(=O)CCCCCC(=O)Nc3ccccc3N)c2O[C@@H]1CN(C)C | · | 6 | · | 8 | · | · | · | ·
O=C(O)c1cccc(NC(=O)c2ccccc2)c1 | 0 | 10 | 2 | -13 | 4 | 4 | · | ·
CCOC(=O)c1[nH]c2c(c1C)C(=O)CC(c1ccco1)C2 (stereo not given) | ? | -5 | ? | -4 | 16 | -444 | · | ·
O=[N+]([O-])c1ccccc1Oc1ccc(Cl)c2cccnc12 | 8 | -29* | · | -4 | 2 | -4 | -14 | ·
COc1cc(C#N)ccc1OCC(=O)Nc1cccc(S(=O)(=O)N2CCCC2)c1 | -17 | -26* | -5 | 5 | 6 | -6 | · | -13
SMILES | Vif imaging | Ecoli rRNA inh | miR122 inh | S100A4 MyoIIA | FN deposit inh | HIV Env fusion | AID977621 | AID977628
O=C(Nc1ccccc1)N1C[C@@H]2[C@H](c3ccccc31)[C@@H](CO)N2C(=O)c1ccccn1 | · | 0 | -12[16.7 µM] | -1 | · | · | · | ·
O=S(=O)(Cc1ccccc1)N1CCCCN2[C@@H](CO)[C@H](c3ccc(C#Cc4ccccc4)cc3)[C@@H]2C1 | · | -47* | 0[16.7 µM] | 4 | · | · | · | ?
COc1cccc(-c2ccc([C@@H]3[C@H](CO)N4CCCCN(S(=O)(=O)c5cccs5)C[C@@H]34)cc2)c1 | · | -46* | -4[16.7 µM] | 30 | · | · | · | ?
Cc1cc(SCC(=O)OCC(=O)NCC2CCCO2)c(C)cc1Br (stereo not given) | 0 | -25* | · | -23 | -8 | 19 | -17 | ·
CCOc1ccccc1N1CC(C(=O)Nc2cccc(S(=O)(=O)N3CCCCC3)c2)CC1=O (stereo not given) | -12 | -21* | -3 | -5 | · | 26 | -21 | ?
COCC#Cc1ccc2c(c1)O[C@@H](CN(C)S(=O)(=O)c1cccc(F)c1)[C@@H](C)CN([C@H](C)CO)S2(=O)=O | -1 | -20*! | 1 | 7 | 5 | 4 | -22 | ·
COC(=O)[C@]1(C)N[C@H](CN(C)S(=O)(=O)c2ccc(F)cc2)[C@@H]2C(=O)N(Cc3ccccc3)C(=O)[C@@H]21 | -5 | -1 | · | 0 | 5 | 3 | · | ·
O=C(COC(=O)CCSc1ccc(F)cc1)NCc1ccc(F)cc1 | -10 | -17* | -6 | -1 | · | -24 | · | ?
Cc1ccc2nc(-c3ccc(Cl)cc3)c(Cc3ccccc3C(F)(F)F)n2c1 | · | -16* | 22 | 6 | 0 | -10 | -2.3 | -2.8
COc1ccc(NC(=O)CCS(=O)(=O)c2ccccc2Cl)cc1S(=O)(=O)Nc1ccc(Cl)cc1 | -3 | -19* | · | -1 | 8 | 5 | -7.7 | ·
C[C@@H]1CN([C@H](C)CO)C(=O)Cc2cc(NC(=O)CCN3CCOCC3)ccc2O[C@@H]1CN(C)Cc1ccc2c(c1)OCO2 | · | -3 | -5[16.7 µM] | 14 | · | -5[16.7 µM] | · | ·
COc1ccc2c(c1)-c1nc(N)sc1CC2 | -4 | -22* | · | -7 | -3 | -4 | -0.82 | 2
O=[N+]([O-])c1ccc(Nc2ccccc2)c2nonc12 | -21 | -6 | · | -29 | 2 | -8 | · | ·
C[C@@H]1CCCCO[C@@H](CN(C)C(=O)CCCN(C)C)[C@H](C)CN([C@H](C)CO)C(=O)c2cc(NC(=O)Nc3cccc4ccccc34)ccc2O1 | · | 0 | 5[16.7 µM] | 53 | · | 28[16.7 µM] | -5.5 | ?
Cc1ccccc1S(=O)(=O)N1C[C@H](O)COC[C@H]2O[C@H](CC(=O)N3CCOCC3)CC[C@@H]21 | · | 4 | -2[16.7 µM] | 14 | 5 | · | · | ·
O=C(CN1CC[n+]2c(-c3cccs3)csc21)c1ccc(-c2ccccc2)cc1 | -8 | -41* | · | 18 | 3 | 4 | 0.078 | -2.2

Assay outcomes (PubChem)
